Screening data as filed in PubChem BioAssay.
STAT1 activator: STAT1 signaling activators, primary screen, cell-based, HTS, luciferase reporter; NIH 3T3 STAT1-luciferase reporter, IFN-gamma, luminescence; 100% = IFN-gamma alone, no compound; activation (% of control), % at 5.5 µM; 2.6% of 200,000 active;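 active means activation above the screen-wide mean activation plus 3 SD, cut at about 130% in these data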;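 further: raw ratio to IFN-gamma control signal so 100% means no change and 0% no light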
STAT1 blocker: STAT1 signaling inhibitors, primary screen, cell-based, HTS, luciferase reporter. NIH 3T3 STAT1-luciferase reporter, IFN-gamma, luminescence. inhibition, % at 5.5 µM. 0.35% of 200,000 active. AID 920, 2007;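 active means inhibition above a set limit, the mean inhibition across all tested compounds plus 3 SD, cut at about 34% in these data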;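 further: 0% = IFN-gamma with DMSO and 100% = IFN-gamma with 300 µM nifuroxazide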
NF-kB expr up: activators of NF-kB expression in neurons, primary screen, cell-based, HTS; human neuronal cells, NF-kB reporter expression; stronger effect = higher value; AID 1239, 2008; fold change at 12.5 µM; 1.6% of 190,000 active; in the data active means fold change above about 3.3
STAT3 activator: IL-6 driven STAT3 reporter potentiators, primary screen, U3A cells, luciferase, luminescence, MLSCN library; AID 871, 2007; IL-6 STAT3-luciferase reporter; 100% = signal with IL-6 EC80 alone; activation (% of control), % at 5.6 µM; 0.91% of 190,000 active;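 active means activation above the screen-wide mean of compound activation plus 3 SD, cut at about 130% in these data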;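 further: 0% = background luminescence of wells with medium and substrate only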
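Test system: STAT3-luciferase reporter U3A cells; Detection: reporter luminescence signal; Times: 1 h compound pre-exposure, 6 h IL-6 stimulation, 37 °C; Benchmarks: IL-6-only high control; Also added: IL-6 stimulus at 33 ng/mL final.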
STAT3 inh: IL-6 driven STAT3 reporter inhibitors, primary screen, U3A cells, luciferase, luminescence, MLSCN library. IL-6 STAT3-luciferase reporter; host cell line lacks STAT1. inhibition, % at 5.5 µM. 0.89% of 190,000 active. AID 862, 2007;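 active means inhibition above the mean inhibition across all screened compounds plus 3 SD, cut at about 44% in these data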;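 further: 0% = DMSO only wells and 100% = 100 µM nifuroxazide control wells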
APP 5'UTR act: activators of APP 5'UTR luciferase reporter, primary screen, SH-SY5Y cells. 1% of 190,000 active. AID 1276, 2008. activation, % at 2 µM. SH-SY5Y APP 5'UTR luciferase reporter, luminescence; zero percent = DMSO vehicle wells;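 active means activation above a set limit, based on mean plus 3 SD of controls, cut at about 140% in these data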
STAT1 act conf: STAT1 signaling activators, confirmation, cell-based, HTS, luciferase reporter; shares compounds with STAT1 activator; NIH 3T3 STAT1-luciferase reporter, IFN-gamma potentiation, luminescence; 100% = IFN-gamma EC80 alone, no compound; activation (% of control), % at 5.7 µM; 97% of 1,200 active; AID 1262, 2008;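 active means activation above a set limit carried over from the earlier primary STAT1 screen, cut at about 140% in these data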;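 further: simple ratio to median IFN-gamma plus DMSO wells so 0% means no light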
NFkB act STAT1ct: NF-kB reporter activators, TNF-alpha stimulated, counter-screen for STAT1 activator project, cell-based, HEK293T, luciferase luminescence; AID 1306, 2008; 43% of 1,200 active; 100% = TNF-alpha with vehicle only; shares compounds with STAT1 activator; activation (% of control), % at 5.7 µM;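 active means activation above the mean of solvent-only control wells plus 3 SD, set per campaign, cut at about 130% in these data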;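 further: TNF-alpha given at a submaximal dose yielding about 80% of full reporter signal; values are well signal over median control so 100% means no change and 0% no light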
STAT3 act 2: STAT3 reporter activation by STAT1 hits, confirmation, counter-screen for STAT1 activator project, U3A cells, luciferase, luminescence; activation (% of control), % at 5.7 µM; 46% of 1,200 active; AID 1316, 2008; IL-6; cells lack STAT1; 100 = IL-6 alone, no compound effect; shares compounds with STAT1 activator;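 active means activation above the solvent-only control well mean plus 3 SD, set per plate batch, cut at about 110% in these data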;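 further: 0% = no luminescence and 100% = median IL-6 plus DMSO wells; higher means more STAT3 reporter activation so hits are non-selective activators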
Numbers without * were called inactive; / = not tested or not shown. Most compounds without a hit are left out; they make up all but 4.9% or so of the library.

SMILES	STAT1 activator	STAT1 blocker	NF-kB expr up	STAT3 activator	STAT3 inh	APP 5'UTR act	STAT1 act conf	NFkB act STAT1ct	STAT3 act 2
O=Cc1cc2ccccc2nc1SCCCF	101.1	-1.8	1	116.1	-17.1	-44.7	/	/	/
CC(=O)Nc1sc2c(c1-c1nc3ccccc3s1)CCN(C(C)C)C2	285.1*	-206.1	2.7	/	/	-69.8	202.5*	190.9*	201.7*
Cn1ncc2c(NNC(=O)c3ccc(Cl)cc3Cl)ncnc21	94.1	6.5	1.05	89.9	14.4	-9.6	/	/	/
Cc1c(Nc2cc(Cl)c3nonc3c2[N+](=O)[O-])c(=O)n(-c2ccccc2)n1C	376.0*	-301.9	0.17	96.9	6.0	-95.3	159.3*	112.6	103.0
COc1cccc(-c2cc(=O)c3cc(NC(C)=O)ccc3[nH]2)c1	100.7	-0.8	1	94.5	3.7	1.0	/	/	/
O=C(CC(=O)c1ccccc1)Nc1ccc2c(c1)OCCO2	158.6*	-64.0	3.93*	105.2	-0.4	129.3	191.7*	131.4	117.4*
CC(=O)c1ccc(-n2nncc2-c2ccc([N+](=O)[O-])cc2)cc1	95.9	3.0	1.06	111.4	-6.1	11.3	/	/	/
CCOC(=O)c1cnc2c(-c3ccccc3)cnn2c1N	186.3*	-94.9	7.4*	69.3	39.1	123.7	245.6*	118.7	98.7
Cc1cc2nc(-c3ccc(NC(=O)C(C)C)cc3)oc2cc1C	179.6*	-86.3	3.39*	95.5	4.8	140.1*	237.4*	146.3*	118.1*
Cc1ccc(NC(=O)N2CCCC2)cc1Cl	117.4	-19.9	1.4	105.9	5.7	31.1	/	/	/
COc1ccc2cc3cc(C(=O)NCc4ccco4)oc3nc2c1	109.0	-9.9	1.42	77.4	31.1	-6.1	/	/	/
N#C/C(=N\Nc1ccc(Cl)cc1)C(=N)N1CCCCC1	222.8*	-134.6	7.41*	85.3	20.9	189.7*	315.9*	149.0*	117.6*
COCc1cccc(N2C(=O)CC(C3C=C(C)C4C(=O)N(c5cccc(COC)c5)C(=O)C4C3)C2=O)c1 (stereo not drawn)	94.5	4.2	1.24	99.0	3.5	-9.9	/	/	/
O=C(Nc1ccc2oc(-c3ccccc3)nc2c1)c1ccco1	167.5*	-76.8	5.11*	105.8	-4.0	177.7*	201.7*	134.1*	106.8
CCOc1cc(-c2nc(-c3ccccc3OC)no2)cc(OCC)c1OCC	96.8	3.5	0.82	99.9	3.2	29.7	/	/	/
Cc1nn(-c2ccccc2)c(N)c1N=Nc1ccccc1	176.5*	-84.4	6.8*	104.6	0.3	156.3*	197.9*	139.8*	141.2*
CCOC(=O)c1nn(-c2ccc(F)cc2)cc1O	98.5	-0.5	1.45	106.7	1.4	8.1	/	/	/
O=C(Nc1nc2c(s1)C(=O)CCC2)c1ccccc1	152.9*	-57.7	3	74.1	34.1	148.3*	185.3*	111.0	95.9
CCOC(=O)C1(Cc2ccc(OC)cc2)CCN(C(=O)c2cncs2)CC1	102.4	-4.9	0.88	101.8	3.7	13.0	/	/	/
O=c1c(Cl)c(NCc2ccccc2)cnn1C12CC3CC(CC(C3)C1)C2	117.6	-19.7	0.77	102.6	-0.7	14.5	/	/	/
Cc1cccnc1NC(=S)Nc1ccc(Br)cc1Cl	154.3*	-64.0	1.07	102.2	2.1	104.6	197.8*	142.9*	104.6
O=C(N/N=C/C=C/c1ccccc1)c1cccs1	156.7*	-60.9	3.55*	89.1	17.6	77.8	165.2*	137.0*	99.0
Cc1ccc(C)c(NC(=O)c2ccc(S(=O)(=O)C(F)F)cc2)c1	96.8	3.6	1.24	94.4	9.3	-7.8	/	/	/
CNc1ncc(C(=O)c2ccc(F)cc2)s1	127.6	-29.4	2	107.4	-9.5	39.0	/	/	/
CNC(=O)c1nnsc1S(=O)(=O)c1ccc(Cl)cc1	89.6	10.8	0.14	81.5	28.2	-94.9	/	/	/
SMILES	STAT1 activator	STAT1 blocker	NF-kB expr up	STAT3 activator	STAT3 inh	APP 5'UTR act	STAT1 act conf	NFkB act STAT1ct	STAT3 act 2
COc1cc(CC(NC(C)=O)C(=O)NC2CCN(c3c4c(nc5ncnn35)CCC4)CC2)cc(OC)c1 (stereo not drawn)	99.6	0.3	1.02	104.8	0.5	11.7	/	/	/
N/C(=N\c1nc2ccccc2o1)NC(=O)c1ccccc1F	150.8*	-55.7	2.11	111.1	-7.8	119.1	161.9*	123.9	119.1*
CC(=O)NNc1ncnc2c1cnn2-c1ccccc1	94.0	6.7	0.95	94.5	14.4	-4.5	/	/	/
Cc1ccc(C)c(Cn2c(C)nc3c(sc(=S)n3-c3ccccc3)c2=O)c1	102.0	-2.9	1	109.9	1.7	6.5	/	/	/
O=C1CCCc2nc3c(cc21)C(O)Oc1c-3ccc2ccccc12 (stereo not drawn)	185.7*	-94.9	2.24	93.4	18.2	157.4*	216.2*	143.5*	106.2
O=C(CCc1nnc(C2CCCCC2)o1)N1CCN(c2ccccc2F)CC1	163.4*	-73.1	2.63	115.9	-12.8	84.5	172.1*	136.6*	117.0*
COc1ccc(-c2cn3cccc(C)c3n2)cc1Br	172.5*	-81.1	4.8*	105.9	-4.3	137.0*	191.2*	129.5	101.9
CC1(C(=O)OCc2cc(=O)n3cc(Br)ccc3n2)CC1(Cl)Cl (stereo not drawn)	161.2*	-67.2	1.21	95.9	6.6	82.0	167.7*	124.3	100.2
COc1ccc(C2CC(c3ccc4ccccc4c3)=NN2C(=O)COC(=O)C2CCC(=O)N2)cc1 (stereo not drawn)	183.3*	-92.7	1.63	104.5	2.7	257.6*	246.9*	148.4*	129.2*
O=C(Nc1ccc2oc(-c3ccccc3)nc2c1)c1cccnc1	112.8	-14.1	1.07	87.6	18.0	52.8	/	/	/
COc1ccc(C(=O)c2oc3ccc(OC)cc3c2N)cc1	151.0*	-58.9	5.88*	98.4	1.1	189.7*	138.7*	147.8*	111.0*
COc1ccc(Br)cc1/C=N/NC(=O)c1nc(-c2ccccc2)n2c1CCCCC2	95.9	4.4	0.54	101.7	-3.7	/	/	/	/
CCn1cc(C(C)NC(=O)Nc2ccccc2C(=O)OC)c(C)n1 (stereo not drawn)	100.1	-2.3	0.93	105.2	0.5	2.6	/	/	/
